GalR3 antag – blocks the human galanin receptor 3; inhibition, % at 3 µM; O60755; 360,000 compounds, 0.44% hits; HEK293 GalR3-CNG cAMP membrane potential fluorescence; galR3 body fused to GalR1 C-terminus;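 active = inhibition above the screen-wide average plus 3 SD, cut at about 13% in these data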;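 also: forskolin and galanin both at EC90 stimulate the cells; cAMP rise reported by CNG channel membrane potential dye signal; 0% = forskolin plus galanin with DMSO and 100% = forskolin alone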
Target sequence (O60755 1-299 limits assumed): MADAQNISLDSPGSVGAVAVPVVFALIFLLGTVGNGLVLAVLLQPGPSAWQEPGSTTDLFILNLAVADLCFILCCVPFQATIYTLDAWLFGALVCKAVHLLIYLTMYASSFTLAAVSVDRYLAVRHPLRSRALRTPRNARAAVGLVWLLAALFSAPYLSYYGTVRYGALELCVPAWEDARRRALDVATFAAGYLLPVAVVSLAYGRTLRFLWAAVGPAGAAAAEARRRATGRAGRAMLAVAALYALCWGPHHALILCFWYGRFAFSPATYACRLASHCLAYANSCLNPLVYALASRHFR
NR2E3 ag-1 – human photoreceptor-specific nuclear receptor agonism | CHO-S Gal4-NCOR/VP16-NR2E3 two-hybrid, luciferase | inhibition of corepressor binding, % at 3.98 µM | 360,000 compounds, 0.35% hits;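 active = inhibition above the mean of all tested compounds plus 3 SD, cut at about 70% in these data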;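 also: 0% = DMSO with NR2E3 transfected cells and 100% = cells lacking NR2E3 construct; higher means lower luciferase signal from less NR2E3 corepressor binding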
Jurkat NFkB inh – inhibitors of the PMA/ionomycin-induced NF-kB reporter in Jurkat cells. PMA/ionomycin-induced NF-kB luciferase reporter, luminescence. inhibition, % at 4 µM. 330,000 compounds, 0.53% hits. AID 435003; in the data active = inhibition above about 50%
NR2E3 ag-2 – activates human photoreceptor nuclear receptor NR2E3 | GST-NR2E3/biotin-RetCOR TR-FRET, 1536-well | inhibition of corepressor binding, % at 4.78 µM | Q9Y5X4 | 320,000 compounds, 0.12% hits;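 active = percent inhibition above the cutoff of mean plus 3 SD of all tested compounds, set per screening campaign, cut at about 20% in these data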;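 also: 0% = DMSO wells and 100% = biotin wells as full block of FRET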
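Material: NR2E3–RetCOR corepressor complex / Amount: 1.35 nM GST-NR2E3 / Medium: Tris pH 7.5 / Compound: single nominal compound dose of 4.8 µM / Incubation: 5 h at 4 °C / Technique: TR-FRET, Eu(K)-anti-GST donor, streptavidin-D2 acceptor, ex 340, em 617/671 nm / Read-out basis: percent loss of FRET ratio relative to control wells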
697 NFkB inh – lowers PMA/ionomycin-induced NF-kB signal in 697 B cells. 697 B-cell NF-kB luciferase reporter, 16 h. inhibition, % at 4 µM. 330,000 compounds, 0.33% hits; in the data active = inhibition above about 35%
Gli-Sufu antag – Gli-Sufu pathway antagonism; 340,000 compounds, 0.74% hits; AID 588413; inhibition, % at 5 µM; Sufu-KO-LIGHT fibroblasts, Gli luciferase reporter luminescence;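 active = inhibition above about 55%, limit read from the data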;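 also: 0% = DMSO-treated cells and 100% = wells with medium but no cells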
NR2E3 ag conf – NR2E3 agonism confirmed in two-hybrid assay; 2,300 compounds, 51% hits; AID 624378; CHO-S mammalian two-hybrid NR2E3-NCOR, luciferase luminescence; inhibition, % at 3.98 µM; shares compounds with NR2E3 ag-1;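 active = average inhibition above a cutoff equal to the mean inhibition of all tested compounds plus one SD, cut at about 70% in these data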;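 also: 0% = DMSO in NR2E3 cells and 100% = DMSO in cells lacking NR2E3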
VP16 counter – counter-screen for NR2E3 agonists: GAL4-VP16 reporter inhibitors. 2,300 compounds, 29% hits. inhibition, % at 3.98 µM. shares compounds with NR2E3 ag-1. CHO-S GAL4-VP16 luciferase reporter, luminescence;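 active = mean inhibition above a cutoff equal to the average over all tested compounds plus one standard deviation, cut at about 70% in these data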;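 also: luciferase from a UAS reporter driven by GAL4-VP16 transactivation; 0% = DMSO with VP16-transfected cells and 100% = DMSO with cells lacking VP16; higher means less reporter light so more repression of VP16 activity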
The depositor's hits bear a star. Rows were chosen to be rich in hits. Some 1.8% of all compounds tested hit in one or more screens of this group.

`COc1cc(OC)cc(C(=O)N2CCC(C(=O)NCCc3ccccc3)CC2)c1` gave GalR3 antag -7, NR2E3 ag-1 -6, Jurkat NFkB inh -24, NR2E3 ag-2 3, 697 NFkB inh -26 and Gli-Sufu antag -6.
Screening COc1ccc(CNC(=O)c2csc(Cc3ccccc3)n2)cc1 returned GalR3 antag 0, NR2E3 ag-1 -49, Jurkat NFkB inh -34, NR2E3 ag-2 -1, 697 NFkB inh -11 and Gli-Sufu antag -24.
For CCOC(=O)C1CCCCN1C(=O)c1oc2c(Cl)cc(C)cc2c1C (stereo not drawn) the results were GalR3 antag 0, NR2E3 ag-1 13, Jurkat NFkB inh -1, NR2E3 ag-2 -2, 697 NFkB inh -7 and Gli-Sufu antag 9.
N#Cc1c(N)nc2c3c(sc(=N)c2c1N)NC(=O)CC3c1c(F)cccc1Cl (stereo not drawn) was read as GalR3 antag -4, NR2E3 ag-1 -10, Jurkat NFkB inh -2, NR2E3 ag-2 2, 697 NFkB inh -34 and Gli-Sufu antag 0.
`NC(=S)N/N=C\c1c(OCc2ccccc2Cl)ccc2ccccc12` gave GalR3 antag -7, NR2E3 ag-1 94*, Jurkat NFkB inh 26, NR2E3 ag-2 2, 697 NFkB inh -13, Gli-Sufu antag 25, NR2E3 ag conf -16 and VP16 counter -3.
For C=CS(=O)(=O)N(Cc1ccc(Cl)c(Cl)c1)C[C@@H](O)CO the results were NR2E3 ag-1 52, 697 NFkB inh 33, Gli-Sufu antag 9, NR2E3 ag conf 18 and VP16 counter 21.
CCCN1C(=O)CC(c2ccco2)Sc2ccccc21 (stereo not drawn) was read as GalR3 antag -6, NR2E3 ag-1 -9, Jurkat NFkB inh -3, NR2E3 ag-2 0, 697 NFkB inh 7 and Gli-Sufu antag -1.
COC(=O)C1=CN(Cc2ccccc2)C=C(C(=O)OC)C1c1cc(F)ccc1F was read as GalR3 antag -13, NR2E3 ag-1 -14, Jurkat NFkB inh 0, NR2E3 ag-2 -2, 697 NFkB inh 0 and Gli-Sufu antag 12.
Screening CC(=O)N1CC(C)Sc2ccc(S(=O)(=O)NCc3ccc(Cl)cc3)cc21 (stereo not drawn) returned GalR3 antag -9, NR2E3 ag-1 48, Jurkat NFkB inh 6, NR2E3 ag-2 5, 697 NFkB inh -29, Gli-Sufu antag 20, NR2E3 ag conf 42 and VP16 counter 42.
Screening COc1cc(N(C)C)ccc1C=c1c2ccccc2n2c1cc(-c1ccccc1)[n+]2C returned GalR3 antag -7, NR2E3 ag-1 87*, Gli-Sufu antag 91*, NR2E3 ag conf 91* and VP16 counter 65.
Screening CN(C)CCCNC(=O)C1(O)c2cc(Br)ccc2NC(=O)N1c1c(F)cccc1F (stereo not drawn) returned GalR3 antag -9, NR2E3 ag-1 4, Jurkat NFkB inh 8, NR2E3 ag-2 -1, 697 NFkB inh 9 and Gli-Sufu antag 3.
Screening Cc1ccc(CNC(=O)c2ccc(N3CCCC3=O)cc2)cc1 returned GalR3 antag -5, NR2E3 ag-1 -28, Jurkat NFkB inh -3, NR2E3 ag-2 0, 697 NFkB inh 7 and Gli-Sufu antag 0.
CC1CC(C)C(=NNC(N)=O)C(C(O)CC2CCC(=O)NC2=O)C1 (stereo not drawn) was read as GalR3 antag 0, NR2E3 ag-1 102*, Gli-Sufu antag 7, NR2E3 ag conf 85* and VP16 counter 35.
For COc1ccc(S(=O)(=O)/N=C2/C=CC(=O)C(C)=C2C)cc1 the results were NR2E3 ag-1 -19, Jurkat NFkB inh -12, NR2E3 ag-2 -1, 697 NFkB inh -55 and Gli-Sufu antag -5.
CCCCOc1ccccc1-c1ccccc1CN1[C@@H](C(C)C)COCCS1(=O)=O was read as GalR3 antag -6, NR2E3 ag-1 2, 697 NFkB inh 9 and Gli-Sufu antag 12.
`CCOC(=O)C(=NO)C1=CSC2=NNC(C)(C)N12` gave GalR3 antag -2 and NR2E3 ag-1 8.
COc1ccc2[nH]c3c(c2c1)CCN1C(=O)C(CC(=O)NCc2ccc(OC)c(OC)c2)C[C@H](C(=O)N(C(C)C)C(C)C)[C@@]31C (stereo partly drawn) was read as GalR3 antag 4, NR2E3 ag-1 24, 697 NFkB inh 5 and Gli-Sufu antag 2.

Bioassay records (PubChem)
